Reference: ChEMBL document CHEMBL5096231, “Covalently Conjugated NOD2/TLR7 Agonists Are Potent and Versatile Immune Potentiators” (J Med Chem, 2022)
Activity calls are given as the source filed them. The rule behind the calls is not given here.

Key:
CD4+ve Th [1] = experiment: (§1) Induction of mouse ovalbumin specific CD4+ T cell activation assessed as increase in TNF expression at 1 uM preincubated for 18 hrs with mouse BDMC cells in presence of ovalbumin followed by washout and further coincubated with CD4+ T cells and measured after 72 hrs; format: functional, cell-based
Outline: (§2)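 Supernatants taken after the 72 h coculture of washed BMDCs (18 h pretreatment with 1 μM compound, LPS 1 μg/mL or vehicle, plus OVA 50 μg/mL) with OT-II CD4+ or OT-I CD8+ T cells. Cytokines measured by mouse Th1/Th2/Th17 cytometric bead array. Duplicates of two independent experiments, mean ± SEM.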

[2] = Induction of activation of human CD56+ CD3- NK cells co-cultured with human PBMC cells assessed as increase in CD107a expression at 1 uM incubated for 24 hrs by flow cytometry analysis (reference value: 1.5%); format: functional, Natural killer cell
CD8-positive T cell [3] = experiment: (§3) Induction of mouse ovalbumin specific CD8-positive T cell activation assessed as increase in IFN-gamma expression at 1 uM preincubated for 18 hrs with mouse BDMC cells in presence of ovalbumin followed by washout and further coincubated […] and measured after 72 hrs; format: functional, cell-based; outline: as §2
CD8-positive T cell [4] = experiment: Induction of mouse ovalbumin specific CD8-positive T cell activation assessed as increase in IL-6 expression at 1 uM preincubated for 18 hrs with mouse BDMC cells in presence of ovalbumin followed by washout and further coincubated with CD4+ T cells and measured after 72 hrs; format: functional, cell-based; outline: as §2
MEC1 = experiment: Cytotoxicity against human MEC1 cells cocultured with human PBMC cells assessed as inhibition of cell proliferation at 1 uM incubated with PBMC cells for 18 hrs followed by co-incubation with MEC-1 cells for 4 hrs by SYTOX blue staining based flow cytometric analysis; format: functional
Outline: (§4)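 Human PBMCs (Ficoll-isolated, healthy donors) pretreated 18 h in duplicate with compound (1 nM–1 μM) or 0.1% DMSO. CFSE-labelled K562 or MEC1 target cells then added, effector:target 40:1, 4 h at 37 °C. Sytox blue staining, flow cytometry; CFSE+Sytox+ cells counted as dead. Expressed relative to vehicle; three independent experiments, mean ± SEM.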

[5] = as §1, with “increase in CD25 expression at” for “increase in TNF expression at”, “72 hrs by flow cytometry analysis (reference value: 10.9%)” for “72 hrs”; format: functional, CD4+ve Th
Outline: (§5)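 C57BL/6 BMDCs (GM-CSF 7 days, >90% CD11c+) pulsed 18 h with 1 μM compound, LPS 1 μg/mL or 0.1% DMSO plus OVA 50 μg/mL, washed. 1 × 10^4 BMDCs cocultured 72 h with 5 × 10^4 CFSE-labelled OT-II CD4+ or OT-I CD8+ T cells. Flow: live Thy1.2+ CD4+ or CD8+ cells scored as CD25+ CFSElow. Duplicates of two experiments.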

[6] = Induction of activation of human CD56+ CD3- NK cells co-cultured with human PBMC cells assessed as increase in IFN-gamma expression at 1 uM incubated for 24 hrs by flow cytometry analysis (reference value: 0.04%); format: functional, Natural killer cell
K562 = experiment: Cytotoxicity against human K562 cells cocultured with human PBMC cells assessed as inhibition of cell proliferation at 1 uM incubated with PBMC cells for 18 hrs followed by co-incubation with K562 cells for 4 hrs by SYTOX blue staining based flow cytometric analysis; format: functional; outline: as §4
CD4+ve Th [7] = experiment: Induction of mouse ovalbumin specific CD4+ T cell activation assessed as increase in IFN-gamma expression at 1 uM preincubated for 18 hrs with mouse BDMC cells in presence of ovalbumin followed by washout and further coincubated with CD4+ T cells and measured after 72 hrs; format: functional, cell-based; outline: as §2
[8] = Induction of activation of human CD56+ CD3- NK cells co-cultured with human PBMC cells assessed as increase in CD69 expression at 1 uM incubated for 24 hrs by flow cytometry analysis (reference value: 2.7%); format: functional, Natural killer cell
CD4+ve Th [9] = experiment: Induction of mouse ovalbumin specific CD4+ T cell activation assessed as increase in IL-17A expression at 1 uM preincubated for 18 hrs with mouse BDMC cells in presence of ovalbumin followed by washout and further coincubated with CD4+ T cells and measured after 72 hrs; format: functional, cell-based; outline: as §2
[10] = Cytotoxicity against mouse RAW-Blue cells assessed as reduction in metabolic activity at 10 uM incubated for 18 hrs by MTS assay; format: toxicity, cell-based
Outline: (§6)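 Cells (HEK-Blue NOD2, RAW-Blue or freshly isolated human PBMCs) seeded in duplicate and exposed to 10 μM compound or 0.1% DMSO vehicle for 18 h at 37 °C, 5% CO2. Metabolic activity then measured by CellTiter 96 AQueous One (MTS) assay.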

[11] = Cytotoxicity against HEK-Blue hNOD2 cells assessed as reduction in metabolic activity at 10 uM incubated for 18 hrs by MTS assay; format: toxicity, cell-based; conditions: human, hek-blue hnod2, 18 h; outline: as §6
[12] = Cytotoxicity against human PBMC cells assessed as reduction in metabolic activity at 10 uM incubated for 18 hrs by MTS assay; format: toxicity, cell-based; outline: as §6
[13] = as §3, with “increase in CD25 expression at” for “increase in IFN-gamma expression at”, “72 hrs by flow cytometry analysis (reference value: 12.6%)” for “72 hrs”; format: functional; outline: as §5
CD8-positive T cell [14] = experiment: Induction of mouse ovalbumin specific CD8-positive T cell activation assessed as increase in TNF expression at 1 uM preincubated for 18 hrs with mouse BDMC cells in presence of ovalbumin followed by washout and further coincubated with CD4+ T cells and measured after 72 hrs; format: functional, cell-based; outline: as §2
RAW-Blue = experiment: Activation of NF-kappaB transcriptional activity in mouse RAW-Blue cells expressing NOD2 and TLR7 at 1 uM incubated for 18 hrs by quanti-blue/SEAP-based spectrophotometry analysis; format: cell-based; conditions: filed as activator
Outline: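 RAW-Blue cells pretreated 1 h with NOD2 antagonist SG84 (5 μM), TLR7 antagonist M5049 (1 μM), both, or neither, then given compound or 0.1% DMSO vehicle; 18 h at 37 °C, 5% CO2 in growth medium without Normocin/Zeocin. Supernatant mixed with QUANTI-Blue for 2 h at 37 °C, SEAP read at 630 nm. Activity relative to vehicle; three independent experiments, mean ± SEM.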

CD8-positive T cell [15] = experiment: Induction of mouse ovalbumin specific CD8-positive T cell activation assessed as increase in IL-17A expression at 1 uM preincubated for 18 hrs with mouse BDMC cells in presence of ovalbumin followed by washout and further coincubated with CD4+ T cells and measured after 72 hrs; format: functional, cell-based; outline: as §2
CD4+ve Th [16] = experiment: Induction of mouse ovalbumin specific CD4+ T cell activation assessed as increase in IL-6 expression at 1 uM preincubated for 18 hrs with mouse BDMC cells in presence of ovalbumin followed by washout and further coincubated with CD4+ T cells and measured after 72 hrs; format: functional, cell-based; outline: as §2
PBMC = experiment: Immunostimulatory activity in human PBMC cells assessed as increase in IL-8 production at 1 uM incubated for 18 hrs by flow cytometry analysis; format: functional, cell-based
Outline: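 PBMCs at 1 × 10^6 cells/mL treated with compound (1 μM), LPS (1 μg/mL) or 0.1% DMSO vehicle; cell-free supernatants collected after 18 h at 37 °C, 5% CO2. Cytokines quantified by human inflammatory cytokine bead array on flow cytometry with recombinant standard curves. Four independent experiments, mean ± SEM.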

SMILES	Activity (CD4+ve Th [1])	Activity [2] [%]	Activity (CD8-positive T cell [3])	Activity (CD8-positive T cell [4])	Activity (MEC1)	Activity [5] [%]	Activity [6] [%]	Activity (K562)	Activity (CD4+ve Th [7])	Activity [8] [%]	Activity (CD4+ve Th [9])	Activity [10]	Activity [11]	Activity [12]	Activity [13] [%]	Activity (CD8-positive T cell [14])	Activity (RAW-Blue)	Activity (CD8-positive T cell [15])	Activity (CD4+ve Th [16])	Activity (PBMC)
CCCCOc1nc(N)c2nc(O)n(Cc3ccc(C(=O)NCCCCCC(=O)Oc4ccc(/C=C/C(=O)NCC(=O)N[C@H](C(=O)N[C@H](CCC(=O)OCC)C(=O)OCC)C(C)C)cc4OC)cc3)c2n1	Active	8.6	Active	Active	Active	29.5	21	Active	Active	93	Active	Non-Toxic	Non-Toxic	Non-Toxic	44.7	Active	Active	Active	Active	–
CCOC(=O)CC[C@@H](NC(=O)[C@@H](NC(=O)CNC(=O)/C=C/c1ccc(O)c(OC)c1)C(C)C)C(=O)OCC	–	1.1	–	–	–	12.6	1.4	–	–	14	–	Non-Toxic	Non-Toxic	Non-Toxic	13.1	–	–	–	–	Active
